# Bioassay records from PubChem BioAssay.
# Shown are actives, neighbours in structure and some others; about 2.2% of the full set was active somewhere.
# Myeloid diff MLP: myeloid differentiation induction | ER-HoxA9 myeloid progenitors, lysozyme-GFP differentiation, flow cytometry | calls only at 10 µM | hit rate 1% among 360,000 | AID 624256;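 active = normalized GFP-positive differentiation at or above the plate's own cutoff, the solvent-only control mean plus 3 SD; inconclusive = no clear call, values can overlap the other calls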;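 also: cells exposed to compound for four days before flow analysis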
# CSN inh: inhibitors of human CSN-mediated cullin deneddylation | Purified CSN, SCF-Nedd8-OG deneddylation, fluorescence polarization | inhibition, % at 12.5 µM | hit rate 0.38% among 360,000 | AID 651999;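 active = pattern-corrected inhibition above about 35%, with an unprinted fluorescence ratio check between 0.5 and 1.5, limit read from the data, passing the limit was not always enough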;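 also: 0% = enzyme with substrate and 100% = substrate without enzyme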
#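 Assay system: purified human Csn5 enzyme expressed in HEK293T cells; measure: % inhibition; also added: SCFSkp2-Nedd8OG substrate at 10 nM final; technique: fluorescence polarization; times: reaction 90 min, room temperature; medium: Tris buffer pH 7.5, NaCl, DTT, Tween-20, trehalose, ovalbumin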
# HNF4A DNA FP: change in binding of human HNF4 alpha to DNA; HNF4a-FITC DNA binding, fluorescence polarization, 1 h; P41235; hit rate 0.3% among 360,000; activity change, % at 10 µM; in the data active = activity change above about 30%, passing the limit was not always enough
# Target sequence (P41235 whole entry, looked up): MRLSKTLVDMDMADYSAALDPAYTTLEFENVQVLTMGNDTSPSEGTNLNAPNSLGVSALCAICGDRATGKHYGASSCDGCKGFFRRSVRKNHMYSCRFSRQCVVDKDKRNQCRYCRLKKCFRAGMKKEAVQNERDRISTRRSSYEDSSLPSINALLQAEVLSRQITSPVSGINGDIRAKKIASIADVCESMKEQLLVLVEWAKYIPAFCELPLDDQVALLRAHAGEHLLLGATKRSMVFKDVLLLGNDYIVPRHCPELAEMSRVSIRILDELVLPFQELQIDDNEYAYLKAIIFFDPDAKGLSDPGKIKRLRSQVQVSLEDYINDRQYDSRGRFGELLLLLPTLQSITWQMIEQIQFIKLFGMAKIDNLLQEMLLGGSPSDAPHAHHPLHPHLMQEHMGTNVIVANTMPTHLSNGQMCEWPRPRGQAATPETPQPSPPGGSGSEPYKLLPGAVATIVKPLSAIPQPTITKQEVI
# Granule exo inh: lytic granule exocytosis inhibition; TALL-104 LAMP-1 surface exposure, flow cytometry; cells stimulated with thapsigargin and PMA; inhibition, % at 10 µM; hit rate 0.66% among 360,000; AID 651702;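 active = inhibition above about 55%, limit read from the data; inconclusive = no clear call, values can overlap the other calls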
# Numbers without * were called inactive; i = inactive; u = inconclusive; + = active, no number; ! = not confirmed by another sample.
SMILES,Myeloid diff MLP,CSN inh,HNF4A DNA FP,Granule exo inh
CCCCN(C(=O)C(C)(C)Oc1ccc(Cl)cc1)c1c(N)n(CCC)c(=O)[nH]c1=O,i,1.0,8.9,-0.1
O=C(c1ccccc1Br)N1CCc2c([nH]c3ccccc23)C1,i,0.7,2.2,2.9
O=C(OCCOc1ccccc1F)c1cccc(S(=O)(=O)N2CCOCC2)c1,+,1.0,-5.0,-15.4
COc1cc2c3nnc(-c4ccc(F)cc4)c-3cn(Cc3ccccc3F)c2cc1OC,+,91.9,87.7,-1.3
O=C(NN1C(=O)/C(=C/c2ccc(O)cc2)SC1=S)c1cccc(O)c1,i,129.2,106.9*,-0.1
O=C1c2cccc3c(N4CCCCC4)ccc(c23)C(=O)N1c1ccccc1O,+,-69.8,-7.1,-3.5
Cc1noc(C)c1-c1ccc(C(=O)NCc2ccc(Cl)cc2)c2occc12,i,2.3,2.9,7.7
CCn1c(SCC(=O)c2c[nH]c3ccccc23)nc2cc(S(=O)(=O)N3CCOCC3)ccc21,+,1.8,6.2,-2.7
O=C(c1ccco1)N1CCN(C(=O)c2cc(-c3ccncc3)nc3ccc(Br)cc23)CC1,i,14.9,20.7,3.1
O=C(N/N=C/c1cccnc1)c1cccc(S(=O)(=O)Nc2cccc(Cl)c2)c1,i,-0.1,-6.2,-1.7
CN(C(=O)c1ccc(NC(=O)Cc2ccc(NC(=O)C3CCN(C(=O)CCc4ccccc4)CC3)cc2)cc1)C1CCCC1,+,0.1,4.4,2.1
COc1cc2sc3cc(NCCCN4CCOCC4)ccc3c(=O)c2cc1OC,i,3.2,4.5,-3.0
CCOc1ccc(S(=O)(=O)N(CC(=O)N/N=C/c2ccc(-c3ccc([N+](=O)[O-])cc3)o2)c2ccccc2)cc1,+,8.7,-9.8,8.2
CN(C)c1ccc(CNC(=O)C2CCN(S(=O)(=O)c3ccc4c(c3)CCCC(=O)N4)CC2)cc1,+,1.4,6.4,0.5
CC1CN(S(=O)(=O)c2cccc(C(=O)NCc3ccccn3)c2)CC(C)O1 (centres undefined),i,-0.1,-1.7,-1.5
COc1ccc(Br)c(C(=O)OCC(=O)NC2CCCCCCC2)c1,i,3.3,0.0,-2.3
COc1cc2nc(N3CCNCC3)nc(N)c2cc1OC,i,115.9*,52.5,-1.0
CC(C)C(NC(=O)C12CC3CC(CC(C3)C1)C2)C(=O)N/N=C/C1=C(N2CCOCC2)C(=C\c2ccc([N+](=O)[O-])cc2)/CC1 (centres undefined),+,5.2,0.9,0.5
CC[n+]1c(/C=C/C=C/N(C(C)=O)c2ccccc2)sc2ccccc21,+,-86.4,-42.4,0.5
O=C(O)c1cccc(Nc2ccncc2[N+](=O)[O-])c1,i,0.3,1.2,-4.0
C[C@H](CO)N1C[C@H](C)[C@@H](CN(C)S(=O)(=O)c2ccc3ccccc3c2)OCc2cnnn2CCCC1=O,+,-5.0,2.4,0.8
Cc1ccc(S(=O)(=O)N(C)C)cc1NC(=S)N1CCN(Cc2ccc3c(c2)OCO3)CC1,+,-0.1,0.9,-2.5
COC(=O)c1cccc(Nc2nc(-c3cccnc3)nc3ccccc23)c1,i,1.6,-1.8,31.6
CCOC(=O)c1c(NC(=O)CSc2nnc(C)s2)sc2c1CCN(C)C2,i,42.6*,73.4*,-9.0
O=C(/C(=C/c1ccc(Cl)cc1)c1nc2ccccc2[nH]1)c1cccs1,u,12.8,4.4,96.3*
SMILES,Myeloid diff MLP,CSN inh,HNF4A DNA FP,Granule exo inh
COc1ccc(CNC(=O)CSc2ncnc3nc[nH]c23)cc1,i,5.9,-0.4,-1.9
O=[N+]([O-])c1ccc(CSc2nnc(Cc3ccccc3)n2-c2ccc(F)cc2)cc1,+,-10.0,-2.5,-3.0
COc1ccccc1C(=O)NCCC(=O)N1CCN(c2ccccc2O)CC1,i,-1.9,-1.7,9.6
COc1ccc(CCNC(=O)CN(c2ccc(OC)c(OC)c2)S(=O)(=O)c2ccc(C)cc2)cc1,+,4.8,5.4,23.1
Cc1nc(C)c(-c2nnc(-c3ccc(C(C)(C)C)cc3)o2)cc1C(=O)NN,+,4.5,4.5,-2.0
CN(Cc1cnc2nc(N)nc(N)c2n1)c1ccc(C(=O)N[C@@H](CCC(=O)O)C(=O)O)cc1,+!,-4.5,-0.1,-5.0
COc1ccc(C(=O)Nc2nccs2)cc1[N+](=O)[O-],i,8.2,-0.3,-1.0
CCOCCCN(C(=O)Cn1nnc(-c2ccc(C)o2)n1)C(C(=O)NC1CCCC1)c1ccc(C)o1 (centres undefined),i,1.4,-0.1,1.4
Cn1nc(-c2ccc(Cl)cc2)c2cc(C(=O)N3CCN(C(=O)c4ccco4)CC3)sc21,+,1.5,1.8,-2.8
C#CCOCCOCCOCCNc1nc(N2CCN(C(=O)C([C@@H](C)CC)n3cc(C(N)Cc4ccc(O)cc4)nn3)CC2)nc(N2CCN(C(=O)[C@H](CCC(=O)O)n3cc(C(N)Cc4ccc(O)cc4)nn3)CC2)n1 (some centres undefined),i,-3.0,-0.2,63.6*
Cc1cc(C)cc(Nc2nc(-c3ccc(S(=O)(=O)N4CCCC4)cc3)cs2)c1,+,3.0,2.7,1.5
COc1ccc(N2CCCC2)c(NC(=O)COc2ccccc2)c1,i,0.1,-2.1,-0.6
COC(=O)C(Cc1c[nH]c2ccccc12)NC(=O)C(C)C (centres undefined),i,0.0,-2.4,-0.1
COC(=O)C(Cc1c[nH]c2ccccc12)NC(=O)C1CC1 (centres undefined),i,3.7,2.4,4.8
C#CCOCCOCCOCCNc1nc(N2CCN(C(=O)C([C@@H](C)O)n3cc([C@@H](N)CCCCN)nn3)CC2)nc(N2CCN(C(=O)[C@H](CCCN=C(N)N)n3cc(C(N)[C@@H](C)CC)nn3)CC2)n1 (some centres undefined),i,16.2,61.1*,4.6
CC(=O)N1CCN(S(=O)(=O)c2cccc(C(=O)NCCc3ccc(Cl)cc3)c2)CC1,i,1.3,4.0,6.9
CC1(C)Cc2ccccc2C2=NNC(=O)C2=N1,+,-7.9,4.0,0.1
CCC(=O)Nc1ccc(C2C(=O)c3ccccc3C2=O)cc1,i,0.3,-1.0,5.5
O=C(NN1C(=O)/C(=C/C=C/c2ccccc2)SC1=S)c1ccncc1,i,20.3,78.6*,0.2
CC(=O)Nc1ccc(OCC(O)CN2CCN(S(=O)(=O)c3ccc(NC(C)=O)cc3)CC2)cc1 (centres undefined),i,-3.4,5.8,0.4
COc1ccc(-c2csc(NC(=O)CCS(=O)(=O)c3ccccc3)n2)c(OC)c1,+,-0.6,4.2,0.6
Fc1ccc(COc2cccc(CNCc3ccncc3)c2)cc1,+,-4.2,3.1,3.2
Cc1cccc(C(=O)NC2CCN(CC(=O)N3CCOCC3)CC2)c1,i,0.7,-3.2,0.6
Cc1cc(NC(=O)CSc2nc(-c3ccc(Cl)cc3)cs2)no1,i,-1.0,0.5,-1.7
O=C(O)CCS(=O)(=O)c1nc(-c2cccs2)cc(C(F)(F)F)n1,i,4.8,-1.0,8.9
COc1ccc(CNC(=O)C(=O)NC2CC(C)(C)NC(C)(C)C2)cc1,i,4.4,138.2*,-1.6
Cc1ccc(Cn2c(=N)n(CC(=O)c3ccc([N+](=O)[O-])cc3)c3ccccc32)cc1,i,42.5*,63.6*,55.0
O=C1C(Cl)=C(NCCN2CCCCC2)C(=O)c2ccccc21,u,-1.9,1.8,56.2*
